{"source": "PubChem BioAssay AID821", "about": "(SRMLSC, 2007)", "note": "Active and inactive are the calls of the source.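 Rule for the calls: active = compounds whose fitted half-maximal concentration for reducing fibroblast viability is 100 µM or lower; inactive = the rest.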"}
{"assay": "inhibition of LL 47 lung fibroblast growth, concentration-response curve, selectivity screen for endothelial cell growth inhibitor project, cellular system, ATP luminescence readout (AID 821);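 note: 100% = median of untreated cell-only wells and 0% = no luminescence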", "conditions": "LL 47 lung fibroblast viability, ATP luminescence; at 20 µM (top of the series)", "how_it_was_run": "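System: LL 47 human lung fibroblast cells. Timing: overnight cell settling, then 72 h compound exposure at 37 °C. Measured by: CellTiter-Glo luminescence. Evaluation: percent viability relative to untreated wells, EC50 via 4-parameter fit.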"}
{"compound": "Cc1sc2nc(SCC(=O)NCc3ccco3)n(CCc3ccccc3)c(=O)c2c1C", "viability": "121% (inactive)"}
{"compound": "C=C(C)COc1ccc(-c2n[nH]c(C)c2-c2ccccc2OC)c(O)c1", "viability": "90.3% (inactive)"}
{"compound": "CCOc1ccc(OCc2ccc(C(=O)NCC3CCCO3)o2)cc1", "note": "(configuration not stated)", "viability": "109% (inactive)"}
{"compound": "COc1cc(OC)cc(C(=O)Nc2ccc(-c3nc4ccccc4o3)cc2)c1", "viability": "107% (inactive)"}
{"compound": "Cc1ccc(-c2nc3cccnc3o2)cc1NC(=O)COc1ccc(C(C)(C)C)cc1", "viability": "99.4% (inactive)"}
{"compound": "CCCCOc1ccc(C(=O)OC2CC(C)N(C)CC2C)cc1", "note": "(configuration not stated)", "viability": "96.4% (inactive)"}
{"compound": "N#Cc1nc(-c2ccc(OCc3ccccc3)cc2)oc1NCCCn1ccnc1", "viability": "92.9% (inactive)"}
{"compound": "COc1ccc(CCNC(=O)c2ccc3c(=O)n(Cc4ccco4)c(=S)[nH]c3c2)cc1OC", "viability": "112% (inactive)"}
{"compound": "Cc1ccc(-n2nnnc2SCC(=O)Nc2ccc3c(c2)COC3=O)cc1C", "viability": "94.5% (inactive)"}
{"compound": "Cc1cccc(C)c1N1CCN(c2ccc3nnc(C(F)(F)F)n3n2)CC1", "viability": "81.7% (inactive)"}
{"compound": "C=CCn1c(SCC(=O)NC(=O)NCc2ccco2)nc2sc(CC)cc2c1=O", "viability": "87.4% (inactive)"}
{"compound": "Cc1nn(Cc2ccc(Cl)c(Cl)c2)c(C)c1NC(=O)c1cc(-c2ccc3c(c2)OCO3)on1", "viability": "94.2% (inactive)"}
{"compound": "Cc1cc(/C=C2\\C(=N)N3C(SCc4ccccc4)=NSC3=NC2=O)c(C)n1Cc1ccccc1", "viability": "92.2% (inactive)"}
{"compound": "CCOC(=O)c1c(NC(=O)COc2ncnc3sccc23)sc2c1CCC2", "viability": "83.6% (inactive)"}
{"compound": "CCC(C)[C@@H](NC(=O)OC(C)(C)C)c1nnc(S(=O)(=O)Cc2cccc(C)c2)o1", "note": "(some centres not stated)", "viability": "91.4% (inactive)"}
{"compound": "CCCc1ccc(Oc2c(-c3ccc(O)c(C)c3O)n[nH]c2C)cc1", "viability": "97.3% (inactive)"}
{"compound": "Brc1cccc(-c2nnc3sc(CNC4CCCC4)cn23)c1", "viability": "96.9% (inactive)"}
{"compound": "CC(C(=O)N1CCOCC1)N1C(=O)c2ccccc2C1=O", "note": "(configuration not stated)", "viability": "117% (inactive)"}
{"compound": "CCCCc1ccc(Nc2nc(CCC)cc(=O)[nH]2)cc1", "viability": "91% (inactive)"}
{"compound": "CCCCCCOC(=O)C(C#N)c1nc2ccccc2nc1N1CCN(C)CC1", "note": "(configuration not stated)", "viability": "90.4% (inactive)"}
{"compound": "COc1cc2c(C(=O)NCc3ccc4c(c3)OCO4)cn(CC(C)C)c(=O)c2cc1OC", "viability": "106% (inactive)"}
{"compound": "Cc1nc(C)c(-c2csc(Nc3cccnc3)n2)s1", "viability": "87.8% (inactive)"}
{"compound": "COc1cc(N=c2ssnc2Cl)c(OC)cc1Cl", "viability": "88.6% (inactive)"}
{"compound": "CCCCCn1c(CN2CCN(c3cc(Cl)ccc3C)CC2)nc2c1c(=O)[nH]c(=O)n2C", "viability": "81.2% (inactive)"}
{"compound": "Cc1ccc(-n2c(SCC(=O)Nc3nccs3)nc3c(c2=O)SCC3)cc1", "viability": "107% (inactive)"}
{"compound": "COc1cccc(C(=O)CSc2nnc(-c3cc(OC)cc(OC)c3)o2)c1", "viability": "91.3% (inactive)"}
{"compound": "CC1CCc2sc3nc(N4CCN(CCO)CC4)n4ncnc4c3c2C1", "note": "(configuration not stated)", "viability": "96.4% (inactive)"}
{"compound": "CCOc1ccc(NC(=S)Nc2ccc(C)c([N+](=O)[O-])c2)cc1", "viability": "121% (inactive)"}
{"compound": "COc1ccc(OC)c2sc(N3CCCCC3)nc12", "viability": "96.8% (inactive)"}
{"compound": "CC1CCCN(c2oc(-c3cccc4ccccc34)nc2C#N)C1", "note": "(configuration not stated)", "viability": "99.6% (inactive)"}
{"compound": "CCCCCCn1c(O)c(C=NC2CCCCC2N)c(=O)[nH]c1=O", "note": "(configuration not stated)", "viability": "113% (inactive)"}
{"compound": "Cn1c(-c2ccc3ccccc3n2)nc2cnccc21", "viability": "93.4% (inactive)"}
{"compound": "CCOC(=O)c1sc(NC(=O)CSc2nnnn2-c2ccc(C)cc2C)nc1C", "viability": "81.2% (inactive)"}
{"compound": "CCOc1ccc2nc(NC(=O)CSc3nc4c(c(=O)n(C)c(=O)n4C)n3C(C)C)sc2c1", "viability": "102% (inactive)"}
{"compound": "COc1ccc(NC(=O)c2cc3n(n2)C(C(F)(F)F)CC(c2ccc(OC)cc2)N3)cc1", "note": "(configuration not stated)", "viability": "96.4% (inactive)"}
{"compound": "CC1CC(C)(C)CC2(C1)NC(=S)N(c1ccccc1)N2", "note": "(configuration not stated)", "viability": "109% (inactive)"}
{"compound": "O=C(CC1CCCCC1)c1c(O)c2ccccc2oc1=O", "viability": "88.5% (inactive)"}
{"compound": "CCCCn1c(SCC(=O)Nc2cc(NC(=O)c3ccco3)ccc2C)nc2ccccc2c1=O", "viability": "99.3% (inactive)"}
{"compound": "c1ccc(CSc2nnc(-c3c[nH]c4ccccc34)o2)cc1", "viability": "102% (inactive)"}
{"compound": "CC(=O)Oc1ccc(N2C(=O)C3C(C2=O)C2(C)C=CC3(C)O2)cc1", "note": "(configuration not stated)", "viability": "103% (inactive)"}
{"compound": "Cc1nc(Nc2ccc3c(c2)OCCO3)c2nnn(Cc3ccccc3Cl)c2n1", "viability": "102% (inactive)"}
{"compound": "CCOC(=O)c1ccc(NC(=O)CCc2nc(-c3cccc(C)c3)no2)cc1", "viability": "107% (inactive)"}
{"compound": "Cc1ccccc1-n1ncc2c([N+](=O)[O-])cc([N+](=O)[O-])cc21", "viability": "90.7% (inactive)"}
{"compound": "COc1ccc(Cl)cc1C(=O)n1nc(C)cc1C", "viability": "101% (inactive)"}
{"compound": "COc1ccc(NC(=O)CSc2nnc(CNC(=O)COc3ccc(Cl)cc3)o2)c(OC)c1", "viability": "97% (inactive)"}
{"compound": "Cc1occc1-c1nnc(SCC(=O)NCc2cccs2)n1-c1ccc(F)cc1", "viability": "99.1% (inactive)"}
{"compound": "Cc1ccc2[nH]c3c(N4CCN(Cc5ccc6c(c5)OCO6)CC4)ncnc3c2c1", "viability": "88.1% (inactive)"}
